Only some compounds are listed: those with a hit (about 1.6% of all), similar ones and a draw of the others.
NR2E3 ag-1 = agonists of human NR2E3 nuclear receptor. Q9Y5X4. inhibition of corepressor binding, % at 3.98 µM. AID 602229. CHO-S Gal4-NCOR/VP16-NR2E3 two-hybrid, luciferase. 360,000 compounds, 0.35% hits;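 active = inhibition above the mean of all tested compounds plus 3 SD, cut at about 70% in these data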;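 also: 0% = DMSO with NR2E3 transfected cells and 100% = cells lacking NR2E3 construct; higher means lower luciferase signal from less NR2E3 corepressor binding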
Target sequence (Q9Y5X4 whole entry, looked up, the tested form may be a part): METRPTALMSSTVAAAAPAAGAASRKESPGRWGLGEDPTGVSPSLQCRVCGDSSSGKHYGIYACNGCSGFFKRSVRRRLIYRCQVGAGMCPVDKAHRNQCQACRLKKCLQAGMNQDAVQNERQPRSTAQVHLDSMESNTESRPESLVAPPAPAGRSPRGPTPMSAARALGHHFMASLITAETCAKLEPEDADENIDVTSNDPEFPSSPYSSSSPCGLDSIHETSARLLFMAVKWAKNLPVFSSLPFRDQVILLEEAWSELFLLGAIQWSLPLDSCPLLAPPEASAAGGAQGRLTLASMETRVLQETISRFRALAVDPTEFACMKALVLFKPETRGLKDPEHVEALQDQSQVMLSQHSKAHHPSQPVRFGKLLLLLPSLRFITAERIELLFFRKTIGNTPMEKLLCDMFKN
VLA-4 inh = inhibition in a human VLA-4 binding assay. inhibition, % (about 7 µM as worked out from the volumes in the protocol). VLA-4 expressing cells, ligand binding flow cytometry. 330,000 compounds, 0.2% hits; in the data active = inhibition above about 50%
NR2E3 ag-2 = activates human photoreceptor nuclear receptor NR2E3. Q9Y5X4. GST-NR2E3/biotin-RetCOR TR-FRET, 1536-well. inhibition of corepressor binding, % at 4.78 µM. 320,000 compounds, 0.12% hits. AID 2300;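 active = percent inhibition above the cutoff of mean plus 3 SD of all tested compounds, set per screening campaign, cut at about 20% in these data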;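 also: 0% = DMSO wells and 100% = biotin wells as full block of FRET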
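Material: NR2E3–RetCOR corepressor complex / Amount: 1.35 nM GST-NR2E3 / Medium: Tris pH 7.5 / Compound: single nominal compound dose of 4.8 µM / Incubation: 5 h at 4 °C / Technique: TR-FRET, Eu(K)-anti-GST donor, streptavidin-D2 acceptor, ex 340, em 617/671 nm / Read-out basis: percent loss of FRET ratio relative to control wells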
PG9 Ab binder = PG9 antibody binding by small molecule; 360,000 compounds, 0.43% hits; inhibition, % at 6.7 µM; AID 624416; TR-FRET gp120-PG9 antibody binding; in the data active = inhibition above about 8.5%
NR1D1 modulator = modulators of human Rev-erb alpha DNA binding; P20393; Rev-erbα–FITC-DNA binding, fluorescence polarization, 90 min; activity, % at 10 µM; 370,000 compounds, 0.79% hits; AID 1259318;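 active = activity above about 14%, limit read from the data; passing the limit was not always enough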;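 also: 0% = DMSO wells with 35 nM protein and 100% = DMSO wells with 750 nM protein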
NR2E3 ag confirm = confirmation of human NR2E3 agonists. CHO-S mammalian two-hybrid NR2E3-NCOR, luciferase luminescence. AID 624378. 2,300 compounds, 51% hits. inhibition, % at 3.98 µM. shares compounds with NR2E3 ag-1;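 active = average inhibition above a cutoff equal to the mean inhibition of all tested compounds plus one SD, cut at about 70% in these data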;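 also: 0% = DMSO in NR2E3 cells and 100% = DMSO in cells lacking NR2E3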
GAL4-VP16 luc = reduces GAL4-VP16 reporter signal in NR2E3 counterscreen | shares compounds with NR2E3 ag-1 | CHO-S GAL4-VP16 luciferase reporter, luminescence | inhibition, % at 3.98 µM | 2,300 compounds, 29% hits | AID 624379;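 active = mean inhibition above a cutoff equal to the average over all tested compounds plus one standard deviation, cut at about 70% in these data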;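 also: luciferase from a UAS reporter driven by GAL4-VP16 transactivation; 0% = DMSO with VP16-transfected cells and 100% = DMSO with cells lacking VP16; higher means less reporter light so more repression of VP16 activity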
PG9 bind confirm = PG9 antibody binding, confirmed. shares compounds with PG9 Ab binder. TR-FRET PG9 antibody binding, biochemical. inhibition, % at 6.7 µM. 1,500 compounds, 90% hits. AID 651571; in the data active = inhibition above about 9%
PGV04 counter = PGV04 control antibody binding, counter-screen; inhibition, % at 6.7 µM; shares compounds with PG9 Ab binder; 1,500 compounds, 95% hits; TR-FRET PGV04 antibody-gp120 binding, biochemical; in the data active = inhibition above about 9.5%
NR1D1 mod conf = confirmation of modulators of human Rev-erb alpha DNA binding; activation, % at 25 µM; Rev-erb alpha FITC-DNA binding, fluorescence polarization, 90 min; 3,000 compounds, 61% hits; shares compounds with NR1D1 modulator;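 active = activation at or above a set limit, or at least 3 SD above the negative control mean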;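 also: 0% = 35 nM protein with DMSO and 100% = 750 nM protein high control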
RORg DNA counter = affects RORgamma DNA binding in a Rev-erb alpha counter-screen. AID 1259320. 910 compounds, 8% hits. IC50, µM. purified RORgamma protein-FITC-DNA binding, fluorescence polarization. shares compounds with NR1D1 modulator;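 active = Compounds whose fitted half-maximal concentration for disrupting protein-DNA binding is below 10 micromolar; the record names Rev-erb in its text, so the target is in doubt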
* hit, by the source's call; i = inactive; x = not tested or not shown.

SMILES | NR2E3 ag-1 | VLA-4 inh | NR2E3 ag-2 | PG9 Ab binder | NR1D1 modulator | NR2E3 ag confirm | GAL4-VP16 luc | others
Cc1csc(NC(=O)Cc2nn(C)c(=O)c3ccccc23)n1 | 68 | 2 | 2 | -1 | -1 | 65 | 54
O=C(CSc1nnnn1-c1ccccc1)Nc1nsc(-c2ccc(Cl)cc2)n1 | 70 | 14 | -135 | 8 | 26* | 98* | 38 | NR1D1 mod conf=43*
COc1ccc(-c2c(-c3cc(OC)cc(OC)c3)sc3ccc(OC)cc23)cc1 | 10 | -4 | x | 0 | 6 | x | x
Clc1ccc(CSc2nnc(Cn3cnc4ccccc43)o2)cc1 | 60 | 1 | 0 | 1 | 0 | 80* | 69
COc1ccc(C(=O)Nc2nnc(Cc3cccs3)s2)cc1OC | 63 | 0 | 12 | 33* | 46* | 62 | 23 | PG9 bind confirm=45*;PGV04 counter=75*;NR1D1 mod conf=47*;RORg DNA counter=>40
c1ccc(CCNc2ccnc3cc4ccccc4cc23)cc1 | 93* | x | x | -13 | 6 | 97* | 82*
CCOCCCn1c(=NC(=O)c2ccco2)c(C(=O)OCC)cc2c(=O)n3cccc(C)c3nc21 | -15 | 1 | -1 | -1 | 1 | x | x
COc1cccc(C(O)c2nc(-c3cnn(C)c3)cs2)c1 (centres undefined) | 19 | x | x | -2 | -2 | x | x
O=C1c2cccc3c(O)ccc(c23)C(=O)N1Cc1ccccc1 | 64 | -29 | 1 | 0 | 73* | 82* | 60 | NR1D1 mod conf=73*;RORg DNA counter=>40
CCCCCC[n+]1ccccc1/C=C/c1ccc(N(C)C)cc1 | 88* | x | x | -11 | 34* | 98* | 80* | NR1D1 mod conf=37*;RORg DNA counter=i
CC(=O)N1CCc2c(sc(NC(=O)c3ccc([N+](=O)[O-])o3)c2C#N)C1 | 61 | x | x | -3 | -8 | 48 | 28
COc1ccc(/C(O)=C2/C(=O)C(=O)N(CCN(C)C)C2c2ccc(C)cc2)cc1Cl (centres undefined) | -10 | -1 | 7 | 7 | 2 | x | x
O=S(=O)(Nc1ccc(F)cc1Cl)c1ccc(-c2cnc(C3CC3)o2)cc1 | 71* | -22 | -2 | -2 | -1 | 66 | 46
N#Cc1c(-c2cccs2)nc(SCc2ccc(Cl)cc2)[nH]c1=O | 78* | x | x | 47* | 0 | 97* | 69 | PG9 bind confirm=50*;PGV04 counter=61*
CCOc1ccc(S(=O)(=O)N2CCC(C(=O)N3CCN(c4ccccc4F)CC3)CC2)cc1C | 48 | -9 | -2 | 0 | -4 | 6 | 44
COc1cccc(C2CC(=O)Nc3cc4c(cc32)CCC4)c1 (centres undefined) | -8 | 7 | 3 | -3 | -6 | x | x
COC(=O)C[C@@H]1CC[C@H]2[C@@H](COc3ccc(NC(=O)c4ccc(Cl)cc4)cc3C(=O)N2C)O1 | x | x | x | x | 9 | x | x
Cc1csc(SCC(=O)Nc2sc3c(c2C#N)CCC3)n1 | 1 | -1 | -1 | 1 | -6 | x | x
COC[C@H]1CCCN1c1cccc2c1S(=O)(=O)N1CC[C@@H](C1)O2 | x | x | x | x | 3 | x | x
CCN1/C(=C/c2ccc3cccc(C)c3[n+]2CC)Sc2ccccc21 | 86* | x | -6 | -8 | 48* | 97* | 85* | NR1D1 mod conf=71*;RORg DNA counter=>40
Oc1[nH]c2ccc(Br)cc2c1N=NC(=S)N1CCOCC1 | 98* | 28 | 1 | -1 | 19* | 90* | 44 | NR1D1 mod conf=24*
Nn1c(SCC(=O)Nc2ccccc2-c2ccccc2)nnc1-c1n[nH]c2c1CCC2 | x | x | x | x | 0 | x | x
COc1ccc(OC(F)(F)F)cc1CC1(C)C(=O)Nc2c(Cl)ccc(Cl)c21 (centres undefined) | -6 | x | x | x | x | x | x
CC(=O)/C(N=Nc1ccc2c(c1)OCO2)=C(\C)O | -45 | -22 | 2 | 1 | 8 | x | x
COc1ccc(NS(=O)(=O)c2cccc(NC(=O)c3ccc(Cl)nc3)c2)cc1 | 83* | 9 | 5 | 1 | -4 | 84* | 78*
Cc1ccc(NS(=O)(=O)c2ccc(NC(=O)C3CC3)cc2)c(C)c1 | 64 | -12 | 2 | -1 | -5 | 31 | 30
CC(=O)Nc1ccc(S(=O)(=O)N2CCN=C2SCc2cccc(C)c2)cc1 | 13 | 15 | 2 | -1 | -1 | x | x
CSc1ccc(C(=O)NCC2CCN(C(=O)C(=O)c3cc4ccccc4o3)CC2)cc1 | x | x | x | 0 | 6 | x | x
Cc1ccccc1Nc1nc(N)nc(CSc2nc3ccccc3c(=O)n2C)n1 | 88* | -1 | -1 | 26* | 22 | 13 | 32 | PG9 bind confirm=73*;PGV04 counter=82*
COc1cccc(NC(=O)CSc2nc3ncc(Br)cc3[nH]2)c1 | 66 | 3 | 0 | 22* | 104* | 80* | 33 | PG9 bind confirm=7;PGV04 counter=11*;NR1D1 mod conf=101*;RORg DNA counter=i
